MrgX1 antagonist: human MrgX1 receptor antagonism, primary screen; Q96LB2; MRGX1-HEK293 calcium flux, Fluo-4, BAM8-22 antagonism; active compounds read low; B-score at 10 µM; 310,000 tested, 1.3% active;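 active means calcium-response B-score plate-corrected more than 3 library SD below zero, starting fluorescence within 5 deviations, no agonist response on first addition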;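 further: peak minus trough fluorescence over baseline after final BAM8-22 challenge near maximal dose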
MrgX1 ag: activates human MrgX1 receptor signaling; AID 588627; MrgX1-HEK293 cells, Fluo-4 calcium fluorescence, agonist mode; active compounds read high; B-score at 10 µM; 310,000 tested, 0.44% active;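 active means calcium response B-score plate-corrected fluorescence ratio at least 3 library SD, with starting fluorescence B-score inside 5 SD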
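Assay system: MrgX1-expressing HEK293 cells / Amount: fifteen thousand cells per well / Doses: test compound in the initial addition of three / Timing: cells plated overnight, dye loaded 0.5 h 37 °C, 0.5 h room temperature / Technique: kinetic calcium dye fluorescence, Fluo-4 NW / Control set: positive and negative controls per plate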
RGS4 act: RGS4 potentiation or activation. HEK293 M3R/inducible RGS4, carbachol calcium flux Fluo4; active compounds read low. B-score at 10 µM. 310,000 tested, 0.92% active. AID 463111;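 active means B-score of the integrated calcium signal more than 4 SD below the library mean, with starting fluorescence not abnormally high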;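 further: negative B-score means reduced calcium response which marks RGS4 activation or potentiation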
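Test system: HEK293 cells with stable M3R and inducible RGS4; also added: carbachol at ECmax as muscarinic agonist stimulus; schedule: dye loading 30 min 37 °C, buffer rest 30 min RT; technique: kinetic calcium fluorescence imaging with Fluo4-AM dye, 2 µM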
RGS4 inh: human RGS4 inhibition | P49798 | B-score at 10 µM | HEK293 M3R/RGS4 inducible, Fluo-4 calcium flux; active compounds read high; triggered by carbachol at its EC20 | 310,000 tested, 0.45% active | AID 463165;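 active means B-score, a plate-corrected calcium signal, over three deviations above library mean, with baseline fluorescence within five deviations of library mean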;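 further: RGS4 expression induced by doxycycline in cells with stable M3 receptor; B-score is computed from the integrated fluorescence ratio over baseline after carbachol; higher B-score means a larger calcium signal and so more RGS4 inhibition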
Target sequence (P49798 whole entry, looked up): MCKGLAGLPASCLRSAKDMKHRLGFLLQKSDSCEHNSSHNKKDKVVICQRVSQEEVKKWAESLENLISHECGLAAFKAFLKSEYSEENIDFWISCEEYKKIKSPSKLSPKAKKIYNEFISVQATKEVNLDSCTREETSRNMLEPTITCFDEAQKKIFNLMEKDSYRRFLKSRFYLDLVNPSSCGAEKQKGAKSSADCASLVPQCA
MrgX1 allo act: allosterically activates human MrgX1 receptor signaling. B-score at 10 µM. MrgX1-HEK293, Fluo-4 calcium flux, FDSS; active compounds read high. 310,000 tested, 0.63% active;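 active means plate-corrected calcium response at least 3 library SD above typical, normal starting fluorescence, not activating the receptor alone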;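 further: compound read alongside a low EC10 to EC30 dose of BAM8-22 agonist; peak minus trough fluorescence over baseline measured at the second addition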
Numbers without * were called inactive; i = inactive; · = no result shown. The list is not random: actives were taken first. Their share in the collection is about 3.5%.

SMILES | MrgX1 antagonist | MrgX1 ag | RGS4 act | RGS4 inh | MrgX1 allo act
CCOC(=O)CNC(=O)CN1CCC(c2nc3ccccc3[nH]2)CC1 | i | i | i | i | i
CC(=O)OCCCCCCCCCCC[N+]1(C)CCCCC1 | i | i | -8.9* | i | i
CN(C)C1=NCCN1CCc1ccc(F)cc1 | i | i | · | · | i
COc1ccc(C/C(N)=N/O)cc1 | -8.3* | i | i | i | i
C/C(=N/NC(=O)c1ccc(C(C)(C)C)cc1)c1ccccn1 | i | i | i | 8.5* | i
CCOc1cc(/C=C2\SC(=S)N(NS(=O)(=O)c3ccc(C)cc3)C2=O)ccc1O | i | 52* | i | i | i
Cc1ccc(C2C(C#N)=C(N)SC(N)=C2C#N)o1 | -7.3* | i | i | i | i
N#CCCN(CCN1CCCC1)S(=O)(=O)c1ccc(-c2ccc([N+](=O)[O-])cc2)cc1 | i | i | i | i | i
CCN(CC)C(=O)CSc1ncnc2c(-c3ccc(OC)cc3)nsc12 | i | i | i | i | i
COc1cccc(C(=O)c2c(C)c(CCC#N)n3ccccc23)c1 | i | i | i | i | i
CC(=O)Oc1ccccc1C(=O)Nc1ccccc1C(=O)N1CCCCC1 | i | i | i | i | i
O=C(C1=COCCO1)N1CCN(S(=O)(=O)c2cccc(Cl)c2Cl)CC1 | -5.7* | i | i | i | i
CC1CCC(C(C)C)C(OC(=O)C[n+]2cc(-c3ccc(Cl)cc3)n3c2CCC3)C1 (stereo not given) | -7* | i | i | i | i
O=C(O)CCCC(=O)NNC(=O)c1cccc(Br)c1 | i | i | i | i | i
O=C(O)CCC(=O)NNC(=O)c1ccc(Br)cc1 | -9.3* | i | i | i | i
Cn1cccc1C(=O)/C(C#N)=C/c1ccc(F)cc1 | i | 35* | i | i | i
Cc1ccc(C(=O)N2CCCC(CCC(=O)N3CCN(c4ccccn4)CC3)C2)cn1 (stereo not given) | i | i | i | i | i
C#Cc1ccc(CN2CCC(Oc3ccc(C(=O)NCc4ccccn4)cc3)CC2)cc1 | i | i | i | i | i
CC1CN(c2nn3c(=O)c4ccccc4nc3c3ccccc23)CC(C)O1 (stereo not given) | i | i | i | i | i
C/C(=N/NC(=O)CN1CCN(S(=O)(=O)c2ccc(C)cc2)CC1)c1ccco1 | i | i | i | i | i
CC(=O)Nc1cccc(NC(=O)CSc2ncc(C(=O)Nc3ccccc3)c(=O)n2C)c1 | i | i | i | 5.8* | i
C=CCn1c(-c2ccc([N+](=O)[O-])cc2)n[nH]c1=S | i | i | -7.7* | i | i
Clc1ccc(CSc2ncn(-c3ccccc3)n2)cc1 | i | i | -7.2* | i | i
COc1ccc(/C=C2\Oc3cc(OCC(=O)N4CCC(C(=O)O)CC4)ccc3C2=O)c(OC)c1 | i | i | i | i | i
COc1cc(C(=O)COC(=O)c2cc([N+](=O)[O-])ccc2N2CCOCC2)ccc1OC(F)F | -6.2* | i | i | i | i
Cc1ccc(-c2csc(NC(=O)c3ccc(Br)cc3)c2C(=O)O)cc1 | i | 31* | i | i | i
O=[N+]([O-])c1ccccc1S(=O)(=O)N1CCN(C2CCCC2)CC1 | i | i | i | i | i
Cc1[nH]nc2c1C1(C(=O)N(Cc3ccc(Cl)cc3)c3ccccc31)C(C#N)=C(N)O2 (stereo not given) | i | i | i | i | i
O=C1C2CC=CCC2C(=O)N1c1ccc(NCCc2ccc(O)cc2)c([N+](=O)[O-])c1 (stereo not given) | -5.2* | i | i | i | i

Screening data (PubChem BioAssay)
